In PubChem BioAssay AID488910 (Broad Institute, 2010) one finds protection from cytokine-induced ATP loss data, which are given here for 17 compounds.

Among all 20,000 compounds or so, about 25 (0.1%) were called active. The sample holds actives, similar compounds and a random draw of the others, so the mix is not that of the screen.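 Rule for the calls: active = mean replicate protection from cytokine-induced ATP loss at least 50% and at least 75% of replicates each reaching 50%; inconclusive = meets only one of the two criteria, mean or replicate share; inactive = fails both the mean and replicate share criteria.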

This experiment is described as follows: protection of INS-1E cells from cytokine death, primary screen, ATP luminescence, single point (AID 488910). The settings on record: INS-1E cytokine-induced death, 48 h, at 10 µM, stronger effect = higher value, normalised: neutral wells 0, positive control 100. Put shortly: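 Material: INS-1E rat cells; Quantity: 8000 cells/well; Buffer or medium: phenol-red-free RPMI with 5% fetal bovine serum; Probe or stimulus: cytokine cocktail of IFN-γ, TNF-α and IL-1β; Compound dosing: single test concentration per compound, delivered by pin transfer; Incubation: 48 h co-treatment, 10 min post-lysis read; Signal: CellTiter-Glo luminescence.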
`Cc1ccc(S(=O)(=O)N(C)C[C@H]2Oc3ccc(NC(=O)CCCCCC(=O)Nc4ccccc4N)cc3C(=O)N([C@H](C)CO)C[C@H]2C)cc1`: the protection from cytokine-induced ATP loss is -6.48% (inactive).

With `C[C@H]1CN([C@@H](C)CO)C(=O)Cc2cc(NC(=O)Cn3cnnn3)ccc2O[C@@H]1CN(C)Cc1ccc(-c2ccccc2)cc1`, the protection from cytokine-induced ATP loss is 5.19% (inactive).

Consider `Cc1noc(C)c1S(=O)(=O)Nc1ccc2c(c1)C(=O)N([C@@H](C)CO)C[C@@H](C)[C@H](CN(C)Cc1ccc(-c3ccccc3)cc1)O2`, for which the protection from cytokine-induced ATP loss is -8.15% (inactive). For `C[C@@H]1CN([C@H](C)CO)C(=O)Cc2cc(NC(=O)Cn3cnnn3)ccc2O[C@H]1CN(C)Cc1ccc(C(F)(F)F)cc1`, the protection from cytokine-induced ATP loss was 1.99% (inactive). As for `COC(=O)CCCCCCC(=O)N/N=C/c1c(Cl)cc(OC)c(OC)c1Cl`, the figure is 2.23% (inactive); as for `C[C@@H]1CCCCO[C@H](CN(C)C(=O)c2ccccc2)[C@@H](C)CN([C@H](C)CO)C(=O)c2cc(NC(=O)Nc3cccc4ccccc34)ccc2O1`, -1.39% (inactive); as for `C[C@@H]1CN([C@H](C)CO)C(=O)Cc2cc(NC(=O)Cn3cnnn3)ccc2O[C@H]1CN(C)Cc1ccc(Cl)c(Cl)c1`, 4.05% (inactive). As for `CC(C)NC(=O)Nc1ccc2c(c1)C(=O)N([C@@H](C)CO)C[C@@H](C)[C@H](CN(C)C(=O)NC1CCCCC1)O2`, the figure is 4.32% (inactive). On to `O=C(NO)c1ccc(C(=O)N/N=C/c2cc(Br)cc(Br)c2O)cc1`, for which the protection from cytokine-induced ATP loss is 29.8% (inactive). On to `CC(C)NC(=O)Nc1ccc2c(c1)C(=O)N([C@@H](C)CO)C[C@@H](C)[C@H](CN(C)Cc1ccc(Cl)c(Cl)c1)O2`, for which the protection from cytokine-induced ATP loss is -9.43% (inactive). Take `COc1ccc(S(=O)(=O)Nc2ccc3c(c2)C(=O)N([C@H](C)CO)C[C@@H](C)[C@H](CN(C)S(=O)(=O)c2ccc(C)cc2)O3)cc1`: the protection from cytokine-induced ATP loss is -13.4% (inactive).

With `C[C@@H]1CCCCO[C@H](CN(C)Cc2ccccc2)[C@@H](C)CN([C@H](C)CO)C(=O)c2cc(NC(=O)Cc3ccccc3)ccc2O1`, the protection from cytokine-induced ATP loss is -13% (inactive).

In the case of `CNC[C@H]1OCCCC[C@@H](C)Oc2ccc(NC(=O)Cc3ccccc3)cc2C(=O)N([C@H](C)CO)C[C@@H]1C`, the protection from cytokine-induced ATP loss was -7.6% (inactive). `C[C@@H]1CCCCO[C@@H](CN(C)CC2CC2)[C@@H](C)CN([C@H](C)CO)C(=O)c2cc(NC(=O)Nc3cccc4ccccc34)ccc2O1`: the protection from cytokine-induced ATP loss was -7.95% (inactive). With `C[C@H]1CN([C@@H](C)CO)C(=O)c2cc(NC(=O)Cn3cnnn3)ccc2O[C@H]1CN(C)Cc1ccc(C(=O)O)cc1`, the protection from cytokine-induced ATP loss was 1.96% (inactive).

As to `C[C@H]1CN([C@@H](C)CO)C(=O)c2cccc(NC(=O)Nc3ccccc3)c2O[C@H]1CN(C)S(=O)(=O)c1ccc(Cl)cc1`, the protection from cytokine-induced ATP loss was -12.7% (inactive).

Take `C[C@H]1CN([C@@H](C)CO)C(=O)c2cccc(NC(=O)NC3CCCCC3)c2O[C@H]1CN(C)CC1CCCCC1`: the protection from cytokine-induced ATP loss was -14.4% (inactive).
